Results on 28 compounds are retold here after ChEMBL document CHEMBL3352526, “4-Quinolone-3-carboxylic acids as cell-permeable inhibitors of protein tyrosine phosphatase 1B” (Bioorg Med Chem, 2014).

The target of assay [1] is T1, Tyrosine-protein phosphatase non-receptor type 1 (Homo sapiens) (UniProt P18031).
T1 sequence (whole entry): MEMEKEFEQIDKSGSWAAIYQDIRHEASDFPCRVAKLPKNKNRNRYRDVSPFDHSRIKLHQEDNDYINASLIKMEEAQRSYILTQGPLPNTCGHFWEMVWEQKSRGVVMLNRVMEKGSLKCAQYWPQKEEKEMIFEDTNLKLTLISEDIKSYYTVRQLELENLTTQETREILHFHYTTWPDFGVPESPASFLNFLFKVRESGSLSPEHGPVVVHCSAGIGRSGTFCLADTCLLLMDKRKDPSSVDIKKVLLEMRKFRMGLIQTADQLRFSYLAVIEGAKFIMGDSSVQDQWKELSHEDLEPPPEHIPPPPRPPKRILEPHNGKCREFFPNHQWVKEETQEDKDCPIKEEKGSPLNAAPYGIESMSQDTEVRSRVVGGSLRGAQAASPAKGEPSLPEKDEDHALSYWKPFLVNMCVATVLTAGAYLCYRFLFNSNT
Kind of assay: Inhibition of PTP1B (unknown origin) using pNPP as substrate at 20 ug/ml by colorimetric assay.

In assay [2] the target is T2, Tyrosine-protein phosphatase non-receptor type 1 (Homo sapiens, UniProt P18031).
T2 sequence (P18031 whole entry): T1 sequence (whole entry)
The assay can be described thus: Inhibition of PTP1B (unknown origin) using pNPP as substrate by colorimetric assay. In short, it runs like this: (§1)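 GST-PTP1B or GST-TCPTP at 30 nmol/L, 2 mmol/L pNPP, 50 mmol/L MOPS pH 6.5, 2% DMSO, compounds serially diluted from DMSO. Hydrolysis followed continuously at 405 nm for 3 min at 30 °C. IC50 from nonlinear fit of % inhibition vs concentration with Hill coefficient; means ± SD of three replications.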

The target in assay [3] is T3, Tyrosine-protein phosphatase non-receptor type 2 (Homo sapiens, UniProt P17706).
T3 sequence (P17706 whole entry): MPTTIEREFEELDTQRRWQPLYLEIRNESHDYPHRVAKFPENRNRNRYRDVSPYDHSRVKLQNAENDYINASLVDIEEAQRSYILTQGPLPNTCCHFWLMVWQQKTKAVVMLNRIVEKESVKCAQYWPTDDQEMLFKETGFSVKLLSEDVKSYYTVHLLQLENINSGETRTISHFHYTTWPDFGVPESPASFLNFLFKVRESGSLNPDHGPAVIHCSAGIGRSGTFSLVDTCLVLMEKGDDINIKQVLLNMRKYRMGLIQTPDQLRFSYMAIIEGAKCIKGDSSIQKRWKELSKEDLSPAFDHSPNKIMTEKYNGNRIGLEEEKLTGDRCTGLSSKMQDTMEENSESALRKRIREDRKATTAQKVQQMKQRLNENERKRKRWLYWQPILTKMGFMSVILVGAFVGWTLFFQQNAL
The assay can be described thus: Inhibition of TCPTP (unknown origin) using pNPP as substrate by colorimetric assay. A digest of the protocol:
as §1

Assay [4] concerns the target T4, Tyrosine-protein phosphatase non-receptor type 6 (Homo sapiens, UniProt P29350). Kind of assay: Inhibition of SHP1 (unknown origin) using 3-o-methylfluorescein phosphatase substrate by colorimetric assay. A digest of the protocol:
(§2)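 SHP1, SHP2 or LAR recombinant enzyme at 20 nmol/L with 10 µmol/L OMFP in 50 mmol/L MOPS pH 6.5, 2 mmol/L DTT, 1 mmol/L EDTA, 2% DMSO, 30 °C. Fluorescent product read at ex 485/em 530 nm; initial rate from the early linear part of the kinetic curve.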

Assay [5] addresses T5, Tyrosine-protein phosphatase non-receptor type 11 (Homo sapiens, UniProt Q06124).
T5 sequence (Q06124 whole entry): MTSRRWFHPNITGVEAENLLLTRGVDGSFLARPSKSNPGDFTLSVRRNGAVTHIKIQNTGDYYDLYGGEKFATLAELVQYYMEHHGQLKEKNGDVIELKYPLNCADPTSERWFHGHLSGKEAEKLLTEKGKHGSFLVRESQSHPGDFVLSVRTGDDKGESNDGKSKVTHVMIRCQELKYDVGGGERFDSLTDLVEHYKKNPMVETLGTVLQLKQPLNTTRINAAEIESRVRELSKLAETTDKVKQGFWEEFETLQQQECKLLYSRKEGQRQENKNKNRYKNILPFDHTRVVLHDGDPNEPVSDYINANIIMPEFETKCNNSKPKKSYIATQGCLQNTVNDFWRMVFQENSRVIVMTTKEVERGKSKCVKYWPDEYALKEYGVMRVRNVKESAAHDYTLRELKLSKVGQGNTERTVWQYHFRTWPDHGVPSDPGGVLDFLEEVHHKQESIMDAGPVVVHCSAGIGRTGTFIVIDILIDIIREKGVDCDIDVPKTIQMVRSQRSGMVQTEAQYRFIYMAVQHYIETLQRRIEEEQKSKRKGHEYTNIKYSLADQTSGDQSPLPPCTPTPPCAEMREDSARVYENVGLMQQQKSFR
The assay can be described thus: Inhibition of SHP2 (unknown origin) using 3-o-methylfluorescein phosphatase substrate by colorimetric assay. A digest of the protocol:
as §2

For assay [6], the target named is T6, Receptor-type tyrosine-protein phosphatase F (Homo sapiens, UniProt P10586). Kind of assay: Inhibition of LAR (unknown origin) using 3-o-methylfluorescein phosphatase substrate by colorimetric assay. A digest of the protocol:
as §2

The species named for assay [7] is Homo sapiens. The assay can be described thus: Selectivity ratio of IC50 for TCPTP (unknown origin) to IC50 for PTP1B (unknown origin).
For assay [8], the species on record is Homo sapiens. The assay can be described thus: Selectivity ratio of IC50 for SHP2 (unknown origin) to IC50 for PTP1B (unknown origin).
The species entered for assay [9] is Homo sapiens. The assay can be described thus: Selectivity ratio of IC50 for LAR (unknown origin) to IC50 for PTP1B (unknown origin).
The target in assay [10] is T7, Tyrosine-protein phosphatase non-receptor type 11 (Homo sapiens) (UniProt Q06124).
T7 sequence (whole entry): T5 sequence (Q06124 whole entry)
The assay can be described thus: Inhibition of SHP2 (unknown origin) using 3-o-methylfluorescein phosphatase substrate at 20 ug/ml by colorimetric assay.

The target of assay [11] is T6, Receptor-type tyrosine-protein phosphatase F. Kind of assay: Inhibition of LAR (unknown origin) using 3-o-methylfluorescein phosphatase substrate at 20 ug/ml by colorimetric assay.
Assay [12] deals with T8, Tyrosine-protein phosphatase non-receptor type 2 (Homo sapiens) (UniProt P17706).
T8 sequence (whole entry): T3 sequence (P17706 whole entry)
The assay can be described thus: Inhibition of TCPTP (unknown origin) using pNPP as substrate at 20 ug/ml by colorimetric assay.

Assay [13] has as its target T4, Tyrosine-protein phosphatase non-receptor type 6. Kind of assay: Inhibition of SHP1 (unknown origin) using 3-o-methylfluorescein phosphatase substrate at 20 ug/ml by colorimetric assay.

T6 sequence (P10586 whole entry): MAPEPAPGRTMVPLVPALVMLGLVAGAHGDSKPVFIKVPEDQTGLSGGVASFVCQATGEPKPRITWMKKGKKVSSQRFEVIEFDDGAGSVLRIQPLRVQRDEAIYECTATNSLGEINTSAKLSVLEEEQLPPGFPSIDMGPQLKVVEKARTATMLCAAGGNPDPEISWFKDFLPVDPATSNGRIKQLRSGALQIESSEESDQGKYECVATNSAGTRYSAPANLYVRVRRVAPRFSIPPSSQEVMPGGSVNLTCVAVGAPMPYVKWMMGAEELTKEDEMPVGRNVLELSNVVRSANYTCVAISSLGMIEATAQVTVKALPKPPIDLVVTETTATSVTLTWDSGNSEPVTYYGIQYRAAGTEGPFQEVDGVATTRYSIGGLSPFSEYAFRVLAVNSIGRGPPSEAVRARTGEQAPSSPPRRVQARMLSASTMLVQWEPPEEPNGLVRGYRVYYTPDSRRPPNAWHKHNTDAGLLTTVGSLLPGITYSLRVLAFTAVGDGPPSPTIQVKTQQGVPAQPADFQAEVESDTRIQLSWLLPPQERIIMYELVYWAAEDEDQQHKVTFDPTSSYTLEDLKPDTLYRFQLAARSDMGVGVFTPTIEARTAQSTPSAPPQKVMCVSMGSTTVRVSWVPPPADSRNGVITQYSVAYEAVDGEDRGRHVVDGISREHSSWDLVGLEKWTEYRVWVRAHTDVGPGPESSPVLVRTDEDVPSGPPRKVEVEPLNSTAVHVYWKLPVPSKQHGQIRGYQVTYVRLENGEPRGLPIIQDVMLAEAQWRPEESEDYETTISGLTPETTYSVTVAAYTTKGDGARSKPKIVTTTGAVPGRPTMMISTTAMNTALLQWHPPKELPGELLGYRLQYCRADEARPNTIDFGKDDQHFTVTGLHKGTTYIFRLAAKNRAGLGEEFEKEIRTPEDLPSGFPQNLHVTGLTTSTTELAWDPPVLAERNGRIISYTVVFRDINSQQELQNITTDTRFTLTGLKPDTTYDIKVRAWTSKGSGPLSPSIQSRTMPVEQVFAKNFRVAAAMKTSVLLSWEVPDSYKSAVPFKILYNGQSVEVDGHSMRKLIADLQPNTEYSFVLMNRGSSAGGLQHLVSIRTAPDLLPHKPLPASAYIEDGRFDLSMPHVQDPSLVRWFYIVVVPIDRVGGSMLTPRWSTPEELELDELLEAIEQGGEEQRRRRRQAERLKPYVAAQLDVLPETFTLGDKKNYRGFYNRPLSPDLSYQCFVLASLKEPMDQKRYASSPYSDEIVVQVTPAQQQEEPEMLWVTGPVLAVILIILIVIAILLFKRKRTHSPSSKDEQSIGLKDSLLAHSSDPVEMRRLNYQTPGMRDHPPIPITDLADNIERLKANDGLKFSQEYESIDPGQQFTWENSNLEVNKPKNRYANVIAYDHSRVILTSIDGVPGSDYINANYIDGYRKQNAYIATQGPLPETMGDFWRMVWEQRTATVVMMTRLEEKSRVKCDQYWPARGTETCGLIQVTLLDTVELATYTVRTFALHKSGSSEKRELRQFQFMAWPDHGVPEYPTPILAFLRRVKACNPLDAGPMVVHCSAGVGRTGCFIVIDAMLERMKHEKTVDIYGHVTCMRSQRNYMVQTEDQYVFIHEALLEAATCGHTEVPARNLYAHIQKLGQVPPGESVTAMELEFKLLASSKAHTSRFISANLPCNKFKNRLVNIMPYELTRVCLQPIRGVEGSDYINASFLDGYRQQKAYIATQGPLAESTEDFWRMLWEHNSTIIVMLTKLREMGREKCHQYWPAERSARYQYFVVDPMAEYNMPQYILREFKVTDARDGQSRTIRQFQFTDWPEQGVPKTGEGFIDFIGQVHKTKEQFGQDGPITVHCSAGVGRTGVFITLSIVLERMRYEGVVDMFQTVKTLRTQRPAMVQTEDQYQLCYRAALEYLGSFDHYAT
T4 sequence (P29350 whole entry): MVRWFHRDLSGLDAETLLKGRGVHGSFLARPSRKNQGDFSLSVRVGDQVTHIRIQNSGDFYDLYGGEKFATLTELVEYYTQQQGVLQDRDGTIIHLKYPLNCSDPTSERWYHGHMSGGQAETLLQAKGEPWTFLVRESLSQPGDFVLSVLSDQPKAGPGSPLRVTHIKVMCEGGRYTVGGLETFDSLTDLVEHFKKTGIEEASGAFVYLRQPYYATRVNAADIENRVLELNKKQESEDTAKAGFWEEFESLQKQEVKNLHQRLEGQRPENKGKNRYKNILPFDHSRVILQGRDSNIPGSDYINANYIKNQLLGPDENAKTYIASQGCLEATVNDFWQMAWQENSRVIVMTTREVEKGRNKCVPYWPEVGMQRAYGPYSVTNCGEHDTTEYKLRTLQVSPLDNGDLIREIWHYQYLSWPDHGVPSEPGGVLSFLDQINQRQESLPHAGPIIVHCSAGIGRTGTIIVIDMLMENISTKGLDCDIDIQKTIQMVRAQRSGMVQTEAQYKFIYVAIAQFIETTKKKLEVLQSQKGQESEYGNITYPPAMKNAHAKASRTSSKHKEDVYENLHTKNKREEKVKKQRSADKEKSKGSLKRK

`O=C(NCc1ccccc1)c1cn(C2CC2)c2ccc(I)cc2c1=O`: the inhibition (as a rule, the percentage by which the read-out fell short of the control) in assay [1] was determined as 6.1%.
Still for that read-out and setting: as for `Nc1ccc2c(c1)c(=O)c(C(=O)O)cn2Cc1ccc(F)cc1`, the figure is 12.4%.
For `O=C(NCc1ccccc1)c1cn(C2CC2)c2cc(F)ccc2c1=O`, the inhibition in [1] came to 7.4%.
Regarding `O=C(/C=C(\O)C(=O)N1CCN(C(=O)/C(O)=C\C(=O)c2cccc(N(Cc3ccccc3)Cc3ccccc3)c2)CC1)c1cccc(N(Cc2ccccc2)Cc2ccccc2)c1`, the midpoint of inhibition in assay [2], the IC50, lay at 2.8 µM.
As to `O=C(O)/C(O)=C/C(=O)c1cccc(Cn2cc(C(=O)O)c(=O)c3cc(I)ccc32)c1`, the IC50 – broadly, the concentration that inhibits the measured activity by half – in [2] is 4.62 µM; in assay [3] (read-out: IC50 (converted)), 9.44 µM; in [4] (read-out: IC50 (converted)), 9.82 µM; in assay [5], “Not Active”; in [6], “Not Active”. Also, the Ratio IC50 is 2 in the assay filed under Homo sapiens [7], greater than 10 in the assay listed under Homo sapiens [8] and greater than 10 in the assay filed under Homo sapiens [9]. The inhibition in [10] and in [11] was less than 50% in each case.
Take `O=C(O)c1cn(C2CC2)c2ccc(Cc3ccccc3)cc2c1=O`: the inhibition in assay [1] was 87.5%; in assay [12], less than 50%; in assay [13], less than 50%; in assay [10], less than 50%; in assay [11], less than 50%. The concentration for half-maximal inhibition (IC50) is 23.5 µM in [2]; “Not Active” in assay [3]; “Not Active” in assay [4]; “Not Active” in assay [5]; “Not Active” in assay [6].
Turning to `O=C(O)c1cn(C2CC2)c2ccc(F)cc2c1=O`, the inhibition in assay [1] came to 0.8%.
Compound `COC(=O)c1cc(Cn2cc(C(=O)O)c(=O)c3cc(I)ccc32)ccc1OC` gave an IC50 in assay [2] greater than 40.5 µM.
As for `O=C(O)c1cn(C2CC2)c2ccc(N3CCN(Cc4ccccc4)CC3)cc2c1=O`, the inhibition in assay [1] came to 62.3%. The half-inhibitory concentration (IC50) in [2] is 22.8 µM.
For `O=C(O)c1cn(Cc2ccccc2)c2ccc(Cc3ccccc3)cc2c1=O`, the inhibition in assay [1] came to 15.1%.
The same measure, in the same setting: the result for `O=C(O)c1cn(Cc2ccccc2)c2ccc(I)cc2c1=O` reads 3.1%; that for `O=C(NCc1ccc(F)cc1)c1cn(C2CC2)c2ccc(I)cc2c1=O`, 3.3%; that for `O=C(OCc1ccccc1)c1cn(Cc2ccccc2)c2ccc(Cc3ccccc3)cc2c1=O`, 0.1%.
For the compound `O=C(OCc1ccccc1)c1cn(C2CC2)c2ccc(I)cc2c1=O`, in assay [1], the inhibition amounted to 80.5%. The compound also had an IC50 in assay [2] of 25.6 µM.
Take `O=C(NCc1ccccc1)c1cn(C2CC2)c2ccc(F)cc2c1=O`: the inhibition in [1] worked out at 0.2%.
`O=C(O)c1cn(C2CC2)c2ccc(I)cc2c1=O`: the inhibition in assay [1] amounted to 3.5%.
As to `O=C(O)c1cn(C2CC2)c2ccc(Cc3ccc(F)cc3)cc2c1=O`, the inhibition in assay [1] is 71.1%; in [12] it was less than 50%; in assay [13], less than 50%; in [10] it was less than 50%; in assay [11], less than 50%. Further, the half-maximal inhibitory concentration (IC50) is 36.5 µM in assay [2]; “Not Active” in assay [3]; “Not Active” in assay [4]; “Not Active” in assay [5]; “Not Active” in assay [6].
On to `O=C(O)c1cn(Cc2ccc(F)cc2)c2ccc([N+](=O)[O-])cc2c1=O`, for which, in assay [1], the inhibition was determined as 36.2%.
Regarding `O=C(O)c1cn(Cc2ccccc2)c2ccc(F)cc2c1=O`, in [1], the inhibition was 15.1%.
For the compound `COC(=O)c1cc(Cn2cc(C(=O)NCc3ccccc3)c(=O)c3cc(I)ccc32)ccc1OC`, the half-maximal inhibitory concentration (IC50) in assay [2] is greater than 34.3 µM.
`O=C(NCc1ccccc1)c1cn(Cc2ccccc2)c2ccc(F)cc2c1=O`: the inhibition in assay [1] is 41.4%.
With `COC(=O)c1c(O)cccc1OCCCNC(=O)c1cn(Cc2ccccc2)c2cc(F)ccc2c1=O`, the IC50 in [2] is 18.6 µM.
Turning to `COC(=O)c1c(O)cccc1OCCCNC(=O)c1cn(Cc2ccc(F)cc2)c2ccc([N+](=O)[O-])cc2c1=O`, the half-maximal inhibitory concentration (IC50) in assay [2] is 11.8 µM; in [3], “Not Active”; in assay [4], “Not Active”; in [5] it was “Not Active”; in assay [6] it was “Not Active”. In addition, the inhibition in assay [12], in [13], in assay [10] and in assay [11] was less than 50% in each case.
Compound `O=C(O)c1cn(Cc2ccccc2)c2cc(F)ccc2c1=O` showed an inhibition in [1] of 0.7%.
Take `O=C(OCc1ccc(F)cc1)c1cn(C2CC2)c2ccc(Cc3ccc(F)cc3)cc2c1=O`: the inhibition in assay [1] turned out to be 73%. Further, the IC50 in [2] was 31.4 µM.
Take `COC(=O)c1cc(Cn2cc(C(=O)O)c(=O)c3cc(I)ccc32)ccc1O`: the IC50 is 16.9 µM in [2]; “Not Active” in assay [3]; “Not Active” in [4]; “Not Active” in [5]; “Not Active” in assay [6]. Also, the inhibition in assay [12], in [13], in assay [10] and in assay [11] was less than 50% throughout.
`O=C(NCc1ccccc1)c1cn(Cc2ccccc2)c2ccc(I)cc2c1=O`: the inhibition in assay [1] was 61.8%; in assay [12] it was less than 50%; in [13], less than 50%; in [10], less than 50%; in assay [11] it was less than 50%. In addition, the IC50 in assay [2] was 28.1 µM; in assay [3], “Not Active”; in [4], “Not Active”; in assay [5], “Not Active”; in [6] it was “Not Active”.
As to `COC(=O)c1c(OCCCN2CCN(c3ccc4c(c3)c(=O)c(C(=O)O)cn4C3CC3)CC2)cccc1OCc1ccccc1`, in assay [2], half-maximal inhibition (IC50) required 73.9 µM.
